SIAE primary = blocks human sialic acid acetylesterase. Q9HAT2. SIAE FP-Rh probe binding, fluorescence polarization. inhibition, % at 9.66 µM. 0.69% of 370,000 active;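 active = inhibition above a cutoff: mean of compounds within the control limits plus 3 SD of those, cut at about 17% in these data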;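 note: 0% = plate median of compound wells and 100% = probe without SIAE protein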
Target sequence (Q9HAT2 whole entry, looked up): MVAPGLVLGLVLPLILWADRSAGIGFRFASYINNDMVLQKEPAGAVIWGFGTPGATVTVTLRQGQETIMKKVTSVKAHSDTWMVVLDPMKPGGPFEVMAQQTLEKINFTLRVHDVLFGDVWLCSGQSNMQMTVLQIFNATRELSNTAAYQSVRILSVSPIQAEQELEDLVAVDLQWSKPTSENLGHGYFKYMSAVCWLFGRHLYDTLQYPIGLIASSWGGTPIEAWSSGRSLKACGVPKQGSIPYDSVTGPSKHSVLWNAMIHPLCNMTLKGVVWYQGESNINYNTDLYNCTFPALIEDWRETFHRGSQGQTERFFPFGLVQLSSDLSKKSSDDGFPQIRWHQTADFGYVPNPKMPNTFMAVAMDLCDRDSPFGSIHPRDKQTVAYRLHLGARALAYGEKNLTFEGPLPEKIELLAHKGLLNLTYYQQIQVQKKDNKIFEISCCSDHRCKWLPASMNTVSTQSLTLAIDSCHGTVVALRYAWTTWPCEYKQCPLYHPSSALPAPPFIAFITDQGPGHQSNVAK
TCR-CD3 inh = inhibitors of human TCR-CD3 interaction; TAMRA-labeled TCR probe fluorescence, biochemical; 0.37% of 360,000 active; inhibition, % at 9.4 µM; in the data active = inhibition above about 19%;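 note: recombinant mutant TCR 2C K166C tagged with TAMRA read by polarization; 0% = receptor in buffer alone and 100% = receptor with positive control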
HTRA1 inh = inhibitors of human serine peptidase HTRA1; Q92743; recombinant HTRA1, FP-rhodamine activity-based probe, fluorescence polarization; inhibition, % at 5.96 µM; 0.5% of 340,000 active; in the data active = inhibition above about 36%;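 note: 0% = enzyme with DMSO and 100% = wells lacking enzyme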
mABHD4 FP = inhibitors of mouse ABHD4 | Q8VD66 | purified mABHD4, FP-Rh probe fluorescence polarization | inhibition, % at 8.92 µM | 0.54% of 370,000 active | AID 720543;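 active = inhibition exceeding the mean over every tested compound plus 3 SD, cut at about 30% in these data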;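 note: 0% = plate median of compound wells and 100% = S159A mutant with DMSO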
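Doses – 8.92 µM, single dose · Material – wild-type mouse ABHD4 protein · Replication – single well per compound (singlicate) · Measure – percent inhibition of probe binding, normalized to plate controls · Schedule – 45 min compound pre-incubation plus 60 min probe step, 25 °C · Detection – fluorescence polarization with parallel and perpendicular emission, 525/598 nm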
PRMT1 FP inh = blocks human protein arginine methyltransferase 1; AID 652257; recombinant PRMT1, activity-based probe fluorescence polarization; inhibition, % at 2.79 µM; 1.3% of 370,000 active; Q99873;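 active = inhibition above about 21% made by adding two undisclosed values, limit read from the data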
Starred values were filed as active, the others as inactive; / = no result given. Only some compounds are listed: those with a hit (about 2.6% of all), similar ones and a draw of the others.

SMILES	SIAE primary	TCR-CD3 inh	HTRA1 inh	mABHD4 FP	PRMT1 FP inh
CCn1c(SCC(=O)Nc2sc3c(c2C(N)=O)CCC(C)C3)nnc1-c1ccco1 (stereo not given)	-10	5	-10	5	22*
CNC(=O)C(=O)Nc1c(O)c2ccccc2[nH]c1=O	9	7	3	5	13
Oc1c(Br)cc(C=Nc2ccc3nc(-c4ccccc4)[nH]c3c2)c(O)c1Br	18*	16	/	31*	7
CC1(C(=O)NCc2cccc(C(F)(F)F)c2)CCN1Cc1ccc(-c2ccccc2)o1 (stereo not given)	-5	2	/	-11	22*
CCC1(C)Cc2ccccc2/C(=C/C(=O)N2CCCCC2)N1 (stereo not given)	3	4	1	18	22*
COC(=O)C1=C(C)N(CCCC(=O)O)C(=O)NC1c1cc2c(cc1[N+](=O)[O-])OCO2 (stereo not given)	8	-1	3	17	27*
CCCC(=O)N(C1CC(C)C(C#N)(C#N)C1(C#N)C#N)N(C)C (stereo not given)	-9	-5	-7	-6	22*
Cc1cc(C(=O)COc2ccccc2C(N)=O)c(C)n1C	4	4	5	-1	-1
COc1ccc(/C=C/C(=O)Nc2ccc(N3CCOCC3)cc2)cc1	-2	5	-1	7	-1
COC(=O)[C@@]1(Cc2ccc(F)cc2)[C@H]2c3cc(C(=O)N4CCCC4)n(Cc4ccc(C(F)(F)F)nc4)c3C[C@H]2CN1C(=O)c1ccccc1	17*	3	/	-8	0
O=C(/C=C/NNC(=O)c1ccccc1)c1ccc(Br)cc1	1	-1	18	-9	2
COc1ncc(-c2cc(C(C)=O)c3n(c2=O)CCC3)c(OC)n1	-4	/	/	3	0
O=C(NNC(=O)c1cccc(-n2cccc2)c1)c1ccccc1	2	0	4	-6	4
CC(C)[C@H]1/C(=C/C2CC2)N2C(=O)C[C@@H](c3ccccc3)N=C2N1Cc1ccc2c(c1)OCO2	-2	/	/	-3	-1
C[C@H]1COc2cccc(NCCO)c2S(=O)(=O)N1	0	3	/	2	-1
CCOC(=O)c1c(-c2ccc(OC)cc2)oc2cc(Br)c(O)cc12	2	6	-16	11	1
COc1ccc(CSc2nnc(SCC(=O)Nc3ccc4c(c3)OCO4)s2)cc1	-3	/	/	0	-1
CCc1c(O)nc(SCC(=O)Nc2ccc(OC)cc2)n(C2CCCCC2)c1=O	6	-4	-6	3	12
CC1CCCN(C(=O)c2ccc3ncsc3c2)C1 (stereo not given)	10	1	1	3	24*
C#CCNC(=O)C[C@@H]1C(=O)N(CC=C)/C2=C/CCCCC[C@]21C(=O)OCC	6	/	/	3	0
CCc1ccc(S(=O)(=O)/N=C2\C=C(Nc3ccc(C(=O)O)cc3)C(=O)c3ccccc32)cc1	13	-1	33	54*	3
CC(C)C[C@H]1COc2cc(Br)ccc2S(=O)(=O)N1Cc1cn(Cc2ccco2)nn1	0	/	/	7	-4
C/C(=N\NC(=O)c1cc(C2CC2)nc2ccccc12)c1ccc(C)s1	-1	6	-13	3	0
c1cncc(-c2cnc3ccccc3c2)c1	1	3	-3	-7	-1
N=c1c(C(=O)NC2CCCCC2)cc2c(=O)n3ccccc3nc2n1CCc1ccccc1	92*	3	1	0	-1
SMILES	SIAE primary	TCR-CD3 inh	HTRA1 inh	mABHD4 FP	PRMT1 FP inh
COc1ccc(N=Nc2cc(-c3ccccc3)ccc2O)cc1	6	-3	10	6	2
O=C(COCc1ccccc1)NC1CCCCN(Cc2ccc(Cl)cc2)C1=O (stereo not given)	5	/	/	12	0
Clc1ccc(C2Nc3cccc4cccc(c34)N2)cc1Cl	5	-6	21	14	9
COc1ccccc1CNC(=O)COC(=O)c1cc(C)nc2ccccc12	1	-1	-13	0	1
Cc1c(C(=O)NCc2ccc3c(c2)OCO3)sc2nc(-c3ccccc3)cn12	-4	1	6	0	0
CC(=O)N1CCc2c(sc(NC(=O)C3CC3)c2-c2nc3ccccc3s2)C1	-21	3	-31	-3	30*
Cc1cccc(NC(=O)Cn2nnc(-c3ccccc3F)n2)c1C	2	/	/	1	-3
Cc1ccc2c(c1)C1CS(=O)(=O)N(C3CCCC3)CN1C2 (stereo not given)	-3	/	/	-4	3
O=C(O)/C(=C\c1ccc(Cl)c([N+](=O)[O-])c1)c1ccc(S(=O)(=O)N2CCCC2)s1	-14	8	-16	20	23*
COc1ccc(OC[C@@H](O)CN2CCC(C(O)(c3ccccc3)c3ccccc3)CC2)cc1	-8	/	/	-5	-3
O=C(NCCO)c1ccc2nc(-c3ccco3)c(-c3ccco3)nc2c1	20*	26*	22	42*	65*
Cc1[nH][nH]c(=O)c1C(c1ccc(-c2ccc(F)cc2)o1)c1c(C)[nH][nH]c1=O	4	-4	1	5	22*
CCC[C@H]1[C@@H](OC(=O)N2CCOCC2)CC[C@@]23CCCN2C(=O)CCC[C@@H]13	-1	/	/	-4	7
Cc1oc(C)c2c(=O)ccc3c(c12)OC(N)=C(C#N)C3c1ccccc1 (stereo not given)	6	-9	24	15	22*
CCOC(=O)N1CCN(S(=O)(=O)c2ccc(C(=O)NNc3nc4cc(C)cc(C)c4s3)cc2)CC1	/	/	50*	/	/
Cc1cc(/C=C2\SC(=O)NC2=O)c(C)n1-c1ccc(N2CCOCC2)cc1	0	5	2	4	2
C[C@@H]1CN([C@H](C)CO)C(=O)c2cc(NC(=O)Nc3ccc(C(F)(F)F)cc3)ccc2O[C@H]1CN(C)C(=O)Nc1ccc(F)cc1	-157	8	-112	-132	1
COc1cc(C(=O)Nc2nc(C)c(Cc3ccc4c(c3)OCO4)s2)cc(OC)c1OC	-9	-1	-11	-1	23*
CC(=O)Nc1ccc(SCc2c(C)noc2C)cc1	4	1	-2	-4	21*
COc1ccc(OC)c(CN2C(=O)c3ccccc3C2c2nnnn2-c2ccc3c(c2)OCCO3)c1 (stereo not given)	7	2	/	5	3
CC(=O)N1C[C@@H](c2c[nH]c3ccccc23)C=C[C@H]1C(=O)NS(=O)(=O)c1ccc(C)cc1	11	/	/	8	6
Nc1c(N2CCCC2)cc(Cl)c2nonc12	/	/	37*	/	/
CCOC(=O)Cc1cc(=O)n(-c2nc3ccccc3s2)[nH]1	10	16	49*	4	10
CCC(=O)OCOc1ccc(/C=C2/CCC(CN(C)C)C2=O)cc1 (stereo not given)	-15	6	-15	-7	37*
CC(C)(C)c1ccc(C(=O)Nc2cc(Cl)c(Cl)cc2C(=O)O)cc1	-41	/	/	-96	2

Assay outcomes (PubChem BioAssay)
